High-throughput results from PubChem.
M1 ag: human M1 muscarinic receptor agonism. 360,000 tested, 0.33% active. AID 588814. CHO-K1 hM1, Fluo-8 calcium fluorescence, agonist mode; 0% DMSO, 100% acetylcholine EC100. activation, % at 3 µM. P11229;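 active means activation above the run's mean compound activation plus 3 SD, cut at about 16% in these data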;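 further: peak over basal fluorescence ratio within a 140 s kinetic read after compound addition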
Target sequence (P11229 whole entry, looked up): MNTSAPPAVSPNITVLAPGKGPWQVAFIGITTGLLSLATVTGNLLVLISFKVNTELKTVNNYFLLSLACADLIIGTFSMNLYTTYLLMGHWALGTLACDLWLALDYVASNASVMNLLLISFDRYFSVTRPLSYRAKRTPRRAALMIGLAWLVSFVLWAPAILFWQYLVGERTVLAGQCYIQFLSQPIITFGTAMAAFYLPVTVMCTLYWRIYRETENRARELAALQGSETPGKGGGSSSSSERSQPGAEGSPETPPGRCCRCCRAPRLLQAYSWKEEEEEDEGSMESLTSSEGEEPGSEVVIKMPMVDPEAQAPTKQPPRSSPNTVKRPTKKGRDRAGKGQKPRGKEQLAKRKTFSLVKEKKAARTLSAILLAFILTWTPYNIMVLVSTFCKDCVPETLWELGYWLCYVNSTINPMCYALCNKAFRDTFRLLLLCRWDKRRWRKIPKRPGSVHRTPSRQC
M5 ag: agonists of human muscarinic M5 receptor (CHRM5) | P08912 | CHO-K1 hM5 cells, Fluo-8 calcium fluorescence; 0% DMSO wells, 100% maximal acetylcholine response | activation, % at 3 µM | 360,000 tested, 0.19% active | AID 624037;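 active means activation above the run's mean over test compounds plus 3 SD, cut at about 23% in these data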;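 further: signal is peak over basal fluorescence ratio across the kinetic read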
CHRM1 antagonist: blocks human M1 muscarinic receptor; P11229; CHO-K1 hM1, Fluo-8 calcium fluorescence, ACh EC80 antagonist; inhibition, % at 3 µM; 360,000 tested, 1.3% active; AID 588852;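 active means percent inhibition above its own plate's cutoff, namely the mean of that plate's compound wells plus 3 SD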;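 further: peak over basal fluorescence ratio during 140 s after agonist addition; 0% = ACh EC80 plus DMSO and 100% = DMSO alone without agonist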
CHRM5 antagonist: blocks acetylcholine activation of human M5 receptor; P08912; CHO-hM5 cells, Fluo-8 calcium fluorescence, ACh EC80; inhibition, % at 3 µM; 360,000 tested, 0.59% active; AID 624040;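 active means inhibition above a per-plate cutoff, the mean of that plate's test compounds plus 3 SD, cut at about 27% in these data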;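 further: 0% = acetylcholine EC80 with DMSO and 100% = DMSO without agonist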
M5 PAM: CHRM5 positive allosteric modulation; P08912; CHO-K1 hM5, Fluo-8 calcium, ACh EC20 PAM; 0% = ACh EC20, 100% = ACh EC100; activation, % at 3 µM; 360,000 tested, 0.3% active; AID 624038;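 active means activation above the run cutoff, the mean activation of all test compounds plus 3 SD, cut at about 18% in these data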
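system = human M5 receptor in CHO-K1 cells | reagent = EC20 acetylcholine as agonist stimulus | compound dosing = single-point, 3 µM nominal | incubation = Fluo-8 loading 80 min at 37 °C plus 30 min room temperature | detection = Fluo-8 calcium dye fluorescence, kinetic read | benchmarks = low control EC20 acetylcholine (0%), high control EC100 acetylcholine (100%)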
CHRM1 PAM: potentiates human M1 receptor response to acetylcholine; CHO-K1 hM1, Fluo-8 calcium fluorescence, ACh EC20; 0% = ACh EC20, 100% = maximal ACh; activation, % at 3 µM; 360,000 tested, 0.088% active; in the data active means activation above about 19%, passing the limit was not always enough
* marks the source's active call; other numbers are inactive results. Compounds with a hit are over-represented: about 2% of the library has one in this group of screens.

What do the screens show for `Cc1c(C(=O)OCC(=O)N2C(C)CCCC2C)oc2ccccc12` (centres undefined)?
M1 ag: -6; M5 ag: -2; CHRM1 antagonist: -12; CHRM5 antagonist: -9; M5 PAM: -1; CHRM1 PAM: 4

What do the screens show for `O=c1c(O)c(-c2ccc(O)c(O)c2)oc2cc(O)cc(O)c12`?
M1 ag: 7; M5 ag: 10; CHRM1 antagonist: -20; CHRM5 antagonist: -15; M5 PAM: 21*; CHRM1 PAM: 16

What do the screens show for `COc1ccc(NS(=O)(=O)c2ccc(N3CCCC3)c(N)c2)cc1`?
M1 ag: -6; M5 ag: 1; CHRM1 antagonist: 40*; CHRM5 antagonist: 14; M5 PAM: -14; CHRM1 PAM: -27

How did CC(C)c1nnc(NC(=O)C2c3ccccc3Oc3ccccc32)s1 do in these assays?
M1 ag: 1; M5 ag: 8; CHRM1 antagonist: 45*; CHRM5 antagonist: -6; M5 PAM: 12; CHRM1 PAM: -19

How did O=C(/C=C/c1ccccc1)CCN1CCCCC1 do in these assays?
M1 ag: -7; M5 ag: -5; CHRM1 antagonist: -1; CHRM5 antagonist: 12; M5 PAM: -16; CHRM1 PAM: 2

What do the screens show for `Cc1cc(C)c[n+](CC(=O)c2cc3ccccc3oc2=O)c1`?
M1 ag: -7; M5 ag: -8; CHRM1 antagonist: 93*; CHRM5 antagonist: 10; M5 PAM: 7; CHRM1 PAM: -22

Results for O=C(C[n+]1cc(-c2ccc(F)cc2)n2c1CCC2)N1c2ccccc2Sc2ccccc21 ?
M1 ag: -7; M5 ag: -8; CHRM1 antagonist: 96*; CHRM5 antagonist: 97*; M5 PAM: -19; CHRM1 PAM: -25

How did Oc1ccc(C[C@@H]2CNCCN2CCc2cc(C(F)(F)F)cc(C(F)(F)F)c2)cc1 do in these assays?
M1 ag: -1; M5 ag: 8; CHRM1 antagonist: -6; CHRM5 antagonist: -1; M5 PAM: 15; CHRM1 PAM: 25*

Results for CNc1nc(NCCOc2ccccc2)c2sccc2n1 ?
M1 ag: 5; M5 ag: 8; CHRM1 antagonist: -14; CHRM5 antagonist: 0; M5 PAM: -10; CHRM1 PAM: -5

How did COc1ccc(C2c3c(-c4cc(Cl)c(C)cc4O)n[nH]c3C(=O)N2Cc2cccnc2)cc1OC (centres undefined) do in these assays?
M1 ag: -6; M5 ag: -3; CHRM1 antagonist: 80*; CHRM5 antagonist: -9; M5 PAM: 4; CHRM1 PAM: -21

Results for Cc1cc(C(=O)NCCCN2CCN(C3CCCCC3)CC2)n(-c2ccccc2)n1 ?
M1 ag: 36*; M5 ag: -4; CHRM1 antagonist: 7; CHRM5 antagonist: 5; M5 PAM: -2; CHRM1 PAM: 0

How did O=C(Nc1cccc(C(=O)N2CCOCC2)c1)C1CCCCC1 do in these assays?
M5 ag: 2; CHRM5 antagonist: -7; M5 PAM: 3

How did CCc1cccc(NC(=O)COC(=O)C2COc3ccccc3O2)c1 (centres undefined) do in these assays?
M1 ag: -5; M5 ag: 0; CHRM1 antagonist: -10; CHRM5 antagonist: -1; M5 PAM: -2; CHRM1 PAM: 5

What do the screens show for `COc1ccc(/C(C)=N/N2CCCCC2)c(O)c1`?
M1 ag: 18*; M5 ag: 13; CHRM1 antagonist: 1; CHRM5 antagonist: 2; M5 PAM: -2; CHRM1 PAM: 4

How did COc1cccc(CNC(=O)COC(=O)c2cc([N+](=O)[O-])ccc2N2CCCC2)c1 do in these assays?
M1 ag: -6; M5 ag: -2; CHRM1 antagonist: 0; CHRM5 antagonist: 9; M5 PAM: -15; CHRM1 PAM: -4

What do the screens show for `CC1CC(=Cc2ccc(N)cc2)C(=O)O1` (centres undefined)?
M1 ag: -6; M5 ag: 0; CHRM1 antagonist: -7; CHRM5 antagonist: -1; M5 PAM: 4; CHRM1 PAM: 4

How did Cc1cc(C)cc(NC(=S)N2CCN(c3ncc(C(F)(F)F)cc3Cl)CC2)c1 do in these assays?
M1 ag: -3; M5 ag: 5; CHRM1 antagonist: -5; CHRM5 antagonist: 0; M5 PAM: 8; CHRM1 PAM: 10

Results for O=C(C[n+]1ccccc1)c1ccc(-c2ccccc2)cc1 ?
M1 ag: -8; M5 ag: -7; CHRM1 antagonist: 40*; CHRM5 antagonist: 18; M5 PAM: -1; CHRM1 PAM: -19

What do the screens show for `Cc1ccccc1OCCn1cc(C(=S)N2CCCC2)c2ccccc21`?
M1 ag: -2; M5 ag: -6; CHRM1 antagonist: -6; CHRM5 antagonist: -9; M5 PAM: -15; CHRM1 PAM: 4

How did O=c1c2c(nc3n1CCCCC3)-c1ccccc1CC21CCCC1 do in these assays?
M1 ag: -9; M5 ag: -7; CHRM1 antagonist: 31*; CHRM5 antagonist: 4; M5 PAM: -25; CHRM1 PAM: -33

How did Cc1onc(-c2ccccc2)c1C(=O)NC(=S)NNC(=O)c1ccccc1O do in these assays?
M1 ag: 74*; M5 ag: 20; CHRM1 antagonist: 16; CHRM5 antagonist: -1; M5 PAM: -17; CHRM1 PAM: -21

How did O=C(NC(=S)Nc1ccc(S(=O)(=O)N2CCCCC2)cc1)c1ccccc1 do in these assays?
M1 ag: 1; M5 ag: -1; CHRM1 antagonist: -56; CHRM5 antagonist: -13; M5 PAM: 2; CHRM1 PAM: 19*

How did CC(C)N(CCn1c(SCC(=O)N2CC(=O)Nc3ccccc32)nc2ccccc2c1=O)C(C)C do in these assays?
M1 ag: -6; M5 ag: -12; CHRM1 antagonist: 61*; CHRM5 antagonist: 3; M5 PAM: 0; CHRM1 PAM: -23

How did Cc1ccc(NS(=O)(=O)c2cc(Br)cnc2N)cc1C do in these assays?
M1 ag: -6; M5 ag: -10; CHRM1 antagonist: 100*; CHRM5 antagonist: 100*; M5 PAM: -18; CHRM1 PAM: -24

How did COc1ccc(-n2c(-c3ccc(Cl)cc3)c[n+]3c2CCc2ccccc2-3)cc1 do in these assays?
M1 ag: -13; M5 ag: -10; CHRM1 antagonist: 18; CHRM5 antagonist: 11; M5 PAM: -4; CHRM1 PAM: -21

How did Cc1c(CCOC(=O)C2C3CC4CC(C3)CC2C4)sc[n+]1CC(=O)c1ccc(Br)cc1 (centres undefined) do in these assays?
M1 ag: -5; M5 ag: -7; CHRM1 antagonist: 39*; CHRM5 antagonist: 3; M5 PAM: -9; CHRM1 PAM: -21
